Assay results taken from ChEMBL document CHEMBL3797186, “Single Residue Substitutions That Confer Voltage-Gated Sodium Ion Channel Subtype Selectivity in the NaV1.7 Inhibitory Peptide GpTx-1” (J Med Chem, 2016).
Positions of bridges follow the written chain, without caps; N, C: chain ends. Non-standard residues stand in square brackets, D forms with d. Residues, ends and D or L forms follow the SMILES beside them. 1Nal = N[C@@H](Cc1cccc2ccccc12)C(=O)O; Lys(Me2) = CN(C)CCCC[C@H](N)C(=O)O

Legend:
Format in all cases: cell-based
[1] = target: T1, Sodium channel protein type 5 subunit alpha (Homo sapiens, UniProt Q14524); test: Inhibition of human Nav1.5 expressed in HEK293 cells assessed as inward peak current by ion-works quattro patch clamp electrophysiology method
T1 sequence (Q14524 whole entry): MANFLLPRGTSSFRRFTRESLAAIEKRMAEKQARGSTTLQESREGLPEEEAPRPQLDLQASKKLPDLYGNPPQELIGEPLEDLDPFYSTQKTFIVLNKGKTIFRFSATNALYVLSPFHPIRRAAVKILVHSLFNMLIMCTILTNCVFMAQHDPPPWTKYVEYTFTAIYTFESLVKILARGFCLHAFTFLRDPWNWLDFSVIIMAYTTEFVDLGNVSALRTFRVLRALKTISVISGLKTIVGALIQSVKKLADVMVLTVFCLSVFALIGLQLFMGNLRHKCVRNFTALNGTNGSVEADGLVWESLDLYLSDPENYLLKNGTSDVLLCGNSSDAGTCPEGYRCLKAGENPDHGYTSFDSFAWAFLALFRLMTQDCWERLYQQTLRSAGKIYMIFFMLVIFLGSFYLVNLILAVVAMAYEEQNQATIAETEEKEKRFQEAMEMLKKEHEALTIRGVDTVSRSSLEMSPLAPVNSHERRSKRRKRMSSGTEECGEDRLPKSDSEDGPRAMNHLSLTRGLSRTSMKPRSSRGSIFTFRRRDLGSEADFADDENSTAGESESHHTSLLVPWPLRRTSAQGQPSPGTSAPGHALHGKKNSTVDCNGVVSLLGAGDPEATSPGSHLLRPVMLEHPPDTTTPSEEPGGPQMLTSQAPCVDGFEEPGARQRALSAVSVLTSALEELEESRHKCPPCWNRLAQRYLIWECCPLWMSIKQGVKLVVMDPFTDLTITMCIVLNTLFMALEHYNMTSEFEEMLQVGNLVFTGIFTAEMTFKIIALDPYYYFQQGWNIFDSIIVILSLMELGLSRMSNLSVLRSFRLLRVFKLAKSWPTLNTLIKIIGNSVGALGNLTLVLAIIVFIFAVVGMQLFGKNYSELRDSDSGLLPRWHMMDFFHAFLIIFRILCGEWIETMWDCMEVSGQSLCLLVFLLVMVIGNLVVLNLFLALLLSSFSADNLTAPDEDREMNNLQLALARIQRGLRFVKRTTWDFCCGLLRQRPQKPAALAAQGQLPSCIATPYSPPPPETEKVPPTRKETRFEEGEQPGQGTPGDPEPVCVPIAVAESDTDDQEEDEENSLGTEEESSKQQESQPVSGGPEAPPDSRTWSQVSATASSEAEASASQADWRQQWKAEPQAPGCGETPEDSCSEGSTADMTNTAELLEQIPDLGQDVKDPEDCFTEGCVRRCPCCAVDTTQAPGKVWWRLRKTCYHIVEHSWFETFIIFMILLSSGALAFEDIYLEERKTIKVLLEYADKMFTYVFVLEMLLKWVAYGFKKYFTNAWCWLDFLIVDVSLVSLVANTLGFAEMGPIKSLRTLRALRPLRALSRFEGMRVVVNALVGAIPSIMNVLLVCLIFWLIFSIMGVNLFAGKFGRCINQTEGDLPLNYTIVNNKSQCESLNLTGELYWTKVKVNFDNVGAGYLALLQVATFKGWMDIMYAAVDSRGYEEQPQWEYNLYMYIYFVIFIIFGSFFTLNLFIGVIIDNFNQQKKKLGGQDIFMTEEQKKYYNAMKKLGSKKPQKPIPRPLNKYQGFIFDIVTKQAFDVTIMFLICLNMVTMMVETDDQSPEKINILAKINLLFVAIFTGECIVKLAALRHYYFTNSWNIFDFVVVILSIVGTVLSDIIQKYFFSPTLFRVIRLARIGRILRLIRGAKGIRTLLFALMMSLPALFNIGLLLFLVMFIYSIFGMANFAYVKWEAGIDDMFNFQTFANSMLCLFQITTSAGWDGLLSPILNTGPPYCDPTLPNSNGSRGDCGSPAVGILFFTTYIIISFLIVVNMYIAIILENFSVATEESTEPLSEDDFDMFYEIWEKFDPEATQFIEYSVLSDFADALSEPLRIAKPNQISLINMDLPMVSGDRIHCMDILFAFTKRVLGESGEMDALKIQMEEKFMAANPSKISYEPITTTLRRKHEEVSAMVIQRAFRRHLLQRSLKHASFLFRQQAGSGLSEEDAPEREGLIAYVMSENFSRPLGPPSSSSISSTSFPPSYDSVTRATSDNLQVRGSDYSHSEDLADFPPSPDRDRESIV
How it was run: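 Stable HEK293 line expressing human NaV1.5, recorded by population patch clamp on the IonWorks Quattro.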

[2] = target: T1, Sodium channel protein type 5 subunit alpha; test: Inhibition of human Nav1.5 expressed in HEK293 cells by whole cell patch clamp electrophysiology method
How it was run: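 Stable HEK293 line expressing human NaV1.5, recorded on the PatchXpress 7000A. Percent inhibition versus concentration was pooled from at least 10 cells, with two to three points per concentration. The pooled set was fitted with a four-parameter Hill equation to give a single IC50 curve.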

[3] = target: Sodium channel protein type 9 subunit alpha (Homo sapiens, UniProt Q15858); test: Inhibition of human Nav1.7 expressed in HEK293 cells assessed as inward peak current by ion-works quattro patch clamp electrophysiology method
Sodium channel protein type 9 subunit alpha, sequence (Q15858 whole entry): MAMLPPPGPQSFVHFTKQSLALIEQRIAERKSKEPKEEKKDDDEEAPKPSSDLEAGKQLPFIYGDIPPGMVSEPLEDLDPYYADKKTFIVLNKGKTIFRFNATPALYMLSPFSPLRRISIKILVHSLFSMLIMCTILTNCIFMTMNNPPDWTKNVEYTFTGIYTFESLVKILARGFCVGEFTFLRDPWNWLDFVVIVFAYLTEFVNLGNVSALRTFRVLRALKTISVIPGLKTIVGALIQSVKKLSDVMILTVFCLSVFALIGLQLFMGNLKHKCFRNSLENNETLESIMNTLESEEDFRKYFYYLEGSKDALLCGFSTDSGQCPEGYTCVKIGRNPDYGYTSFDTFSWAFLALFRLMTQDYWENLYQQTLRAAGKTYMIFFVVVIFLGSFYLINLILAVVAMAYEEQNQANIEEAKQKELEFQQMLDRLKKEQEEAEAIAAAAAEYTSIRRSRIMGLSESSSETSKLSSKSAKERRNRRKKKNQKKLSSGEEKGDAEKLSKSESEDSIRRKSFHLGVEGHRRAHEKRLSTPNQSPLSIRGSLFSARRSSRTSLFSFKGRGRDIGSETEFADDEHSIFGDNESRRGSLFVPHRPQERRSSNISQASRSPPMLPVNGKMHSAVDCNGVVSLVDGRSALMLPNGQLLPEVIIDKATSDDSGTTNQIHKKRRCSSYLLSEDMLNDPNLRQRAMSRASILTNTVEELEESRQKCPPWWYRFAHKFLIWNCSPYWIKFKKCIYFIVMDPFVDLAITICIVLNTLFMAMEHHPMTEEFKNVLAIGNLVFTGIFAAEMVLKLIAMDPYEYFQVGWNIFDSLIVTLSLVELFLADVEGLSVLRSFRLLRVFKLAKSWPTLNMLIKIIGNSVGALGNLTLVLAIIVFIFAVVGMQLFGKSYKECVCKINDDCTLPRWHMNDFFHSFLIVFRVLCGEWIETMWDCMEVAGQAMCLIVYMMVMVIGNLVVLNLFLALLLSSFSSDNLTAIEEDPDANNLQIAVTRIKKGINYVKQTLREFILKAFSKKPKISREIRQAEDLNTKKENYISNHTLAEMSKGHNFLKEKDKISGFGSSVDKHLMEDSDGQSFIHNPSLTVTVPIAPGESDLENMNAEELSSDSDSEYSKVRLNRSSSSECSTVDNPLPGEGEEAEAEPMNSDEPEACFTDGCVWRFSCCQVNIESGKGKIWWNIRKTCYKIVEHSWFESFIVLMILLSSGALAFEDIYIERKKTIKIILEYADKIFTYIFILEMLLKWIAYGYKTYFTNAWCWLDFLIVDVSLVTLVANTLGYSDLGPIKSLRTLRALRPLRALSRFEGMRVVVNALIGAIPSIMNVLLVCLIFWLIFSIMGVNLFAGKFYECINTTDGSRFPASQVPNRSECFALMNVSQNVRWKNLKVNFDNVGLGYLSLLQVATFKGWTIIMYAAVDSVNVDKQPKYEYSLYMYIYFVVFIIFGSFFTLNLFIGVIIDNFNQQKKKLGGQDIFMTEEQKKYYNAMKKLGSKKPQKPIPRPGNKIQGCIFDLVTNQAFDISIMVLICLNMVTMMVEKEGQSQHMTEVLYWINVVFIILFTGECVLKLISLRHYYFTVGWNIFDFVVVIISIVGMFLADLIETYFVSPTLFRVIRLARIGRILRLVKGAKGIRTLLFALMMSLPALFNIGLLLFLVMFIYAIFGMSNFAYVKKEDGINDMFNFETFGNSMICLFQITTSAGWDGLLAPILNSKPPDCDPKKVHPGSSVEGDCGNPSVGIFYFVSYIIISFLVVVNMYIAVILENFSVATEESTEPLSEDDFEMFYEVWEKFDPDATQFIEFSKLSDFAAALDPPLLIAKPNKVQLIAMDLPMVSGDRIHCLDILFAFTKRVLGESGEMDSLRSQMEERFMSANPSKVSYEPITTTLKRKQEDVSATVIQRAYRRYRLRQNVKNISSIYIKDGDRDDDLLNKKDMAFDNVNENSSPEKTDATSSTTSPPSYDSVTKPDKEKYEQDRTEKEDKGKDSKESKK

Compound	IC50 [1] [µM]	IC50 [2] [µM]	IC50 [3] [µM]
CC[C@H](C)[C@@H]1NC(=O)[C@@H]2CSSC[C@@H]3NC(=O)[C@H](C(C)C)NC(=O)[C@H](CC(C)C)NC(=O)[C@H](CC(N)=O)NC(=O)[C@@H]4CCCN4C(=O)[C@H](CCCNC(=N)N)NC(=O)[C@H](CSSC[C@H](NC(=O)[C@@H](N)CC(=O)O)C(=O)N[C@@H](CC(C)C)C(=O)NCC(=O)N[C@@H](Cc4ccccc4)C(=O)N[C@@H](CCSC)C(=O)N[C@@H](CCCNC(=N)N)C(=O)N[C@@H](CCCCN)C(=O)N2)NC(=O)[C@H](CSSC[C@@H](C(=O)N[C@@H](CCCCN)C(=O)N[C@@H](Cc2ccc(O)cc2)C(=O)N[C@H](C(=O)N[C@@H](Cc2ccccc2)C(=O)O)C(C)C)NC(=O)[C@H](Cc2c[nH]c4ccccc24)NC(=O)[C@H](CCCCN)NC(=O)[C@H](Cc2cnc[nH]2)NC(=O)[C@H]([C@@H](C)O)NC(=O)[C@H](CCCNC(=N)N)NC(=O)[C@H](CO)NC3=O)NC(=O)[C@H](CCCCN)NC(=O)[C@H](CC(=O)O)NC(=O)[C@H](CC(N)=O)NC(=O)[C@H](CC(=O)O)NC(=O)[C@@H]2CCCN2C1=O (stereo in doubt)	> 5	> 10	
CC[C@H](C)[C@@H]1NC(=O)[C@@H]2CSSC[C@@H]3NC(=O)[C@H](C(C)C)NC(=O)[C@H](CC(C)C)NC(=O)[C@H](CC(N)=O)NC(=O)[C@@H]4CCCN4C(=O)[C@H](CCCCN(C)C)NC(=O)[C@H](CSSC[C@H](NC(=O)[C@@H](N)CC(=O)O)C(=O)N[C@@H](CC(C)C)C(=O)NCC(=O)N[C@@H](Cc4ccccc4)C(=O)N[C@@H](CCSC)C(=O)N[C@@H](CCCNC(=N)N)C(=O)N[C@@H](CCCCN)C(=O)N2)NC(=O)[C@H](CSSC[C@@H](C(=O)N[C@@H](CCCCN)C(=O)N[C@@H](Cc2ccc(O)cc2)C(=O)N[C@H](C(=O)N[C@@H](Cc2ccccc2)C(N)=O)C(C)C)NC(=O)[C@H](Cc2c[nH]c4ccccc24)NC(=O)[C@H](CCCCN)NC(=O)[C@H](Cc2cnc[nH]2)NC(=O)[C@H]([C@@H](C)O)NC(=O)[C@H](CCCNC(=N)N)NC(=O)[C@H](CO)NC3=O)NC(=O)[C@H](CCCCN)NC(=O)[C@H](CC(=O)O)NC(=O)[C@H](CC(N)=O)NC(=O)[C@H](CC(=O)O)NC(=O)[C@@H]2CCCN2C1=O (H-DCLGFMRKCIPDNDKCC[Lys(Me2)]PNLVCSRTHKWCKYVF-NH2; disulfide 2-17, 9-23, 16-30)	> 5	> 10	
CC[C@H](C)[C@@H]1NC(=O)[C@@H]2CSSC[C@@H]3NC(=O)[C@H](C(C)C)NC(=O)[C@H](CC(C)C)NC(=O)[C@H](CC(N)=O)NC(=O)[C@@H]4CCCN4C(=O)[C@H](CCCN/C(=N/C)NC)NC(=O)[C@H](CSSC[C@H](NC(=O)[C@@H](N)CC(=O)O)C(=O)N[C@@H](CC(C)C)C(=O)NCC(=O)N[C@@H](Cc4ccccc4)C(=O)N[C@@H](CCSC)C(=O)N[C@@H](CCCNC(=N)N)C(=O)N[C@@H](CCCCN)C(=O)N2)NC(=O)[C@H](CSSC[C@@H](C(=O)N[C@@H](CCCCN)C(=O)N[C@@H](Cc2ccc(O)cc2)C(=O)N[C@H](C(=O)N[C@@H](Cc2ccccc2)C(N)=O)C(C)C)NC(=O)[C@H](Cc2c[nH]c4ccccc24)NC(=O)[C@H](CCCCN)NC(=O)[C@H](Cc2cnc[nH]2)NC(=O)[C@H]([C@@H](C)O)NC(=O)[C@H](CCCNC(=N)N)NC(=O)[C@H](CO)NC3=O)NC(=O)[C@H](CCCCN)NC(=O)[C@H](CC(=O)O)NC(=O)[C@H](CC(N)=O)NC(=O)[C@H](CC(=O)O)NC(=O)[C@@H]2CCCN2C1=O	> 5	> 10	
CC[C@H](C)[C@@H]1NC(=O)[C@@H]2CSSC[C@@H]3NC(=O)[C@H](C(C)C)NC(=O)[C@H](CC(C)C)NC(=O)[C@H](CC(N)=O)NC(=O)[C@@H]4CCCN4C(=O)[C@H](CCCNC(=N)N)NC(=O)[C@H](CSSC[C@H](NC(=O)[C@@H](N)CC(=O)O)C(=O)N[C@@H](CC(C)C)C(=O)NCC(=O)N[C@@H](Cc4ccccc4)C(=O)N[C@@H](CCSC)C(=O)N[C@@H](CCCNC(=N)N)C(=O)N[C@@H](CCCCN)C(=O)N2)NC(=O)[C@H](CSSC[C@@H](C(=O)N[C@@H](CCCCN)C(=O)N[C@@H](Cc2ccc(O)cc2)C(=O)N[C@H](C(=O)N[C@@H](Cc2ccccc2)C(N)=O)C(C)C)NC(=O)[C@H](Cc2c[nH]c4ccccc24)NC(=O)[C@H](CCC(N)=O)NC(=O)[C@H](Cc2cnc[nH]2)NC(=O)[C@H]([C@@H](C)O)NC(=O)[C@H](CCCNC(=N)N)NC(=O)[C@H](CO)NC3=O)NC(=O)[C@H](CCCCN)NC(=O)[C@H](CC(=O)O)NC(=O)[C@H](CC(N)=O)NC(=O)[C@H](CC(=O)O)NC(=O)[C@@H]2CCCN2C1=O (H-DCLGFMRKCIPDNDKCCRPNLVCSRTHQWCKYVF-NH2; disulfide 2-17, 9-23, 16-30)		> 10	0.2
CC[C@H](C)[C@@H]1NC(=O)[C@@H]2CSSC[C@@H]3NC(=O)[C@H](C(C)C)NC(=O)[C@H](CC(C)C)NC(=O)[C@H](CC(N)=O)NC(=O)[C@@H]4CCCN4C(=O)[C@H](CCCNC(=N)N)NC(=O)[C@H](CSSC[C@H](NC(=O)[C@@H](N)CC(=O)O)C(=O)N[C@@H](CC(C)C)C(=O)NCC(=O)N[C@@H](Cc4ccccc4)C(=O)N[C@@H](CCSC)C(=O)N[C@@H](CCCNC(=N)N)C(=O)N[C@@H](CCCCN)C(=O)N2)NC(=O)[C@H](CSSC[C@@H](C(=O)N[C@@H](CCCCN)C(=O)N[C@@H](Cc2ccc(O)cc2)C(=O)N[C@H](C(=O)N[C@@H](Cc2ccccc2)C(N)=O)C(C)C)NC(=O)[C@H](Cc2cccc4ccccc24)NC(=O)[C@H](CCCCN)NC(=O)[C@H](Cc2cnc[nH]2)NC(=O)[C@H]([C@@H](C)O)NC(=O)[C@H](CCCNC(=N)N)NC(=O)[C@H](CO)NC3=O)NC(=O)[C@H](CCCCN)NC(=O)[C@H](CC(=O)O)NC(=O)[C@H](CC(N)=O)NC(=O)[C@H](CC(=O)O)NC(=O)[C@@H]2CCCN2C1=O (H-DCLGFMRKCIPDNDKCCRPNLVCSRTHK[1Nal]CKYVF-NH2; disulfide 2-17, 9-23, 16-30)	> 5	> 10	
CC[C@H](C)[C@@H]1NC(=O)[C@@H]2CSSC[C@@H]3NC(=O)[C@H](C(C)C)NC(=O)[C@H](CC(C)C)NC(=O)[C@H](CC(N)=O)NC(=O)[C@@H]4CCCN4C(=O)[C@H](CCCNC(=N)N)NC(=O)[C@H](CSSC[C@H](NC(=O)[C@H](CC(=O)O)NC(C)=O)C(=O)N[C@@H](CC(C)C)C(=O)NCC(=O)N[C@@H](Cc4ccccc4)C(=O)N[C@@H](CCSC)C(=O)N[C@@H](CCCNC(=N)N)C(=O)N[C@@H](CCCCN)C(=O)N2)NC(=O)[C@H](CSSC[C@@H](C(=O)N[C@@H](CCCCN)C(=O)N[C@@H](Cc2ccc(O)cc2)C(=O)N[C@H](C(=O)N[C@@H](Cc2ccccc2)C(N)=O)C(C)C)NC(=O)[C@H](Cc2c[nH]c4ccccc24)NC(=O)[C@H](CCCCN)NC(=O)[C@H](Cc2cnc[nH]2)NC(=O)[C@H]([C@@H](C)O)NC(=O)[C@H](CCCNC(=N)N)NC(=O)[C@H](CO)NC3=O)NC(=O)[C@H](CCCCN)NC(=O)[C@H](CC(=O)O)NC(=O)[C@H](CC(N)=O)NC(=O)[C@H](CC(=O)O)NC(=O)[C@@H]2CCCN2C1=O	> 5	> 10	
CC[C@H](C)[C@@H]1NC(=O)[C@@H]2CSSC[C@@H]3NC(=O)[C@H](C(C)C)NC(=O)[C@H](CC(C)C)NC(=O)[C@H](CC(N)=O)NC(=O)[C@@H]4CCCN4C(=O)[C@H](CCCNC(=N)N)NC(=O)[C@H](CSSC[C@H](NC(=O)[C@@H](N)CC(=O)O)C(=O)N[C@@H](CC(C)C)C(=O)NCC(=O)N[C@@H](Cc4ccccc4)C(=O)N[C@@H](CCSC)C(=O)N[C@@H](CCCNC(=N)N)C(=O)N[C@@H](CCCCN)C(=O)N2)NC(=O)[C@H](CSSC[C@@H](C(=O)N[C@@H](CCCCN)C(=O)N[C@@H](Cc2ccc(O)cc2)C(=O)N[C@H](C(=O)N[C@@H](Cc2ccccc2)C(N)=O)C(C)C)NC(=O)[C@H](Cc2c[nH]c4ccccc24)NC(=O)[C@H](CCCCN)NC(=O)[C@H](Cc2cnc[nH]2)NC(=O)[C@H]([C@@H](C)O)NC(=O)[C@H](CCCNC(=N)N)NC(=O)[C@H](CO)NC3=O)NC(=O)[C@H](CCCCN)NC(=O)[C@H](CC(=O)O)NC(=O)[C@H](CC(N)=O)NC(=O)[C@H](CC(=O)O)NC(=O)[C@H](Cc2c[nH]c3ccccc23)NC1=O (H-DCLGFMRKCIWDNDKCCRPNLVCSRTHKWCKYVF-NH2; disulfide 2-17, 9-23, 16-30)	> 5		0.08
CC[C@H](C)[C@@H]1NC(=O)[C@@H]2CSSC[C@@H]3NC(=O)[C@H](C(C)C)NC(=O)[C@H](CC(C)C)NC(=O)[C@H](CC(N)=O)NC(=O)[C@@H]4CCCN4C(=O)[C@H](CCCNC(=N)N)NC(=O)[C@H](CSSC[C@H](NC(=O)[C@@H](N)CC(=O)O)C(=O)N[C@@H](CC(C)C)C(=O)NCC(=O)N[C@@H](Cc4ccccc4)C(=O)N[C@@H](CCSC)C(=O)N[C@@H](CCCNC(=N)N)C(=O)N[C@@H](CCCCN)C(=O)N2)NC(=O)[C@H](CSSC[C@@H](C(=O)N[C@@H](CCCNC(=N)N)C(=O)N[C@@H](Cc2ccc(O)cc2)C(=O)N[C@H](C(=O)N[C@@H](Cc2ccccc2)C(N)=O)C(C)C)NC(=O)[C@H](Cc2c[nH]c4ccccc24)NC(=O)[C@H](CCCCN)NC(=O)[C@H](Cc2cnc[nH]2)NC(=O)[C@H]([C@@H](C)O)NC(=O)[C@H](CCCNC(=N)N)NC(=O)[C@H](CO)NC3=O)NC(=O)[C@H](CCCCN)NC(=O)[C@H](CC(=O)O)NC(=O)[C@H](CC(N)=O)NC(=O)[C@H](CC(=O)O)NC(=O)[C@@H]2CCCN2C1=O (H-DCLGFMRKCIPDNDKCCRPNLVCSRTHKWCRYVF-NH2; disulfide 2-17, 9-23, 16-30)	> 5		0.95
